The source made the active and inactive calls. Rule as the data show it, unless noted: active = inhibition above about 30%; inactive = the rest. Peptide text beside a SMILES is read from it. * marks the point of attachment. Boc = CC(C)(C)OC(=O)*

A short description of experiment [1]: Her2 expression decrease, cell viability multiplex – SKBR3 breast tumor cells, AlphaScreen, ATP viability, primary screen (AID 461;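 active = Her2 level under about 52% in both replicate screens, with viability over 70% of control, limit read from the data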;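 as to Her2 level: lower value means less Her2 protein in the cells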;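 as to viability: percent of carrier control wells set as 100% viability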). The settings on record: SKBR3 Her2 protein level, 18-24 h, measured here: SKBR3 viability, ATP luminescence, at 10 µM. On the technique in general: In Alpha technology, singlet oxygen from a donor bead excites a nearby acceptor bead.

The target of experiment [2] is Receptor tyrosine-protein kinase erbB-2 (Homo sapiens) (UniProt P04626). Described as above. The settings on record: 18-24 h, at 10 µM, stronger effect = lower value.
Experiment [3] in a line: reduced viability of SK-BR-3 breast cancer cells – cell-based, 24 h, human, pilot screen (AID 572;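 active = viability at or below 10% of carrier control in both of two separate runs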;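 also: compound exposure lasted between 18 and 24 h rather than exactly 24 h; 100% = carrier-treated control wells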). The settings on record: SK-BR-3 viability, CellTiter-Glo luminescence, at 10 µM, stronger effect = lower value.
Experiment [4] is described as follows: HUVEC growth inhibition – cell-based, human, primary screen (AID 575;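 active = viability at or below 30% in both replicate assays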;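 also: 100% = median of untreated cell wells with 0.1% DMSO on each plate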). Particulars: HUVEC proliferation, CellTiter-Glo luminescence, 72 h; at 10 µM; stronger effect = lower value. In outline:
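material = primary HUVEC, no more than 12 passages | input = 1250 cells per well | controls = vehicle and MePR control wells | measured by = CTG luminescence | times = 72 h compound incubation | format = collagen-coated 384-well format | read-out = % viability vs DMSO wells | doses = single 10 µM dose, 0.1% DMSO, from 5x medium stock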

Experiment [5] in a line: H69AR cell proliferation blockers – human, duplicate replicates, primary screen (AID 580;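 active = viability at or under a set limit in both replicates, limit being median viability minus 3 SD, cut at about 48% in these data, passing the limit was not always enough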;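 also: 100% = mean luminescence of untreated wells and 0% = no signal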). The settings on record: H69AR lung tumor cells viability, ATP luminescence, 72 h; at 10 µM; stronger effect = lower value.
Experiment [6] in a line: MRP1 drug-resistance reversers in H69AR cells – cell-based, doxorubicin co-treatment, pilot screen (AID 601;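 active = viability loss from added drug above about 55%, and viability with drug at most 40%, in both replicates, limit read from the data, passing the limit was not always enough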). Particulars: CellTiter-Glo, 72 h, at 10 µM; for differential viability (reversal): stronger effect = higher value. In general terms: Cellular ATP, detected with luciferase, serves as a proxy for viable cell number.
The nature of experiment [7]: yeast transport mutant growth inhibition pilot in 384-well plates, post-Golgi transport modulator project (AID 636; in the data active = inhibition above about 31%). The settings on record: absorbance 615 nm, about 18 h, stronger effect = higher value.
Experiment [8] is described as follows: growth suppression of yeast trafficking mutant, preliminary HTS, modulators of trafficking downstream of Golgi apparatus project, 1536-format plate, OD 615 nm (AID 637). Particulars: yeast transport mutant growth, absorbance 615 nm, 18 h; stronger effect = higher value.
[9] abbreviates: H69AR cells + 2 uM doxorubicin, measured here: viability with 2 uM doxorubicin, stronger effect = lower value.
[10] abbreviates: H69AR cells, compound alone cytotoxicity.

Receptor tyrosine-protein kinase erbB-2 (Homo sapiens), sequence (P04626 whole entry, looked up): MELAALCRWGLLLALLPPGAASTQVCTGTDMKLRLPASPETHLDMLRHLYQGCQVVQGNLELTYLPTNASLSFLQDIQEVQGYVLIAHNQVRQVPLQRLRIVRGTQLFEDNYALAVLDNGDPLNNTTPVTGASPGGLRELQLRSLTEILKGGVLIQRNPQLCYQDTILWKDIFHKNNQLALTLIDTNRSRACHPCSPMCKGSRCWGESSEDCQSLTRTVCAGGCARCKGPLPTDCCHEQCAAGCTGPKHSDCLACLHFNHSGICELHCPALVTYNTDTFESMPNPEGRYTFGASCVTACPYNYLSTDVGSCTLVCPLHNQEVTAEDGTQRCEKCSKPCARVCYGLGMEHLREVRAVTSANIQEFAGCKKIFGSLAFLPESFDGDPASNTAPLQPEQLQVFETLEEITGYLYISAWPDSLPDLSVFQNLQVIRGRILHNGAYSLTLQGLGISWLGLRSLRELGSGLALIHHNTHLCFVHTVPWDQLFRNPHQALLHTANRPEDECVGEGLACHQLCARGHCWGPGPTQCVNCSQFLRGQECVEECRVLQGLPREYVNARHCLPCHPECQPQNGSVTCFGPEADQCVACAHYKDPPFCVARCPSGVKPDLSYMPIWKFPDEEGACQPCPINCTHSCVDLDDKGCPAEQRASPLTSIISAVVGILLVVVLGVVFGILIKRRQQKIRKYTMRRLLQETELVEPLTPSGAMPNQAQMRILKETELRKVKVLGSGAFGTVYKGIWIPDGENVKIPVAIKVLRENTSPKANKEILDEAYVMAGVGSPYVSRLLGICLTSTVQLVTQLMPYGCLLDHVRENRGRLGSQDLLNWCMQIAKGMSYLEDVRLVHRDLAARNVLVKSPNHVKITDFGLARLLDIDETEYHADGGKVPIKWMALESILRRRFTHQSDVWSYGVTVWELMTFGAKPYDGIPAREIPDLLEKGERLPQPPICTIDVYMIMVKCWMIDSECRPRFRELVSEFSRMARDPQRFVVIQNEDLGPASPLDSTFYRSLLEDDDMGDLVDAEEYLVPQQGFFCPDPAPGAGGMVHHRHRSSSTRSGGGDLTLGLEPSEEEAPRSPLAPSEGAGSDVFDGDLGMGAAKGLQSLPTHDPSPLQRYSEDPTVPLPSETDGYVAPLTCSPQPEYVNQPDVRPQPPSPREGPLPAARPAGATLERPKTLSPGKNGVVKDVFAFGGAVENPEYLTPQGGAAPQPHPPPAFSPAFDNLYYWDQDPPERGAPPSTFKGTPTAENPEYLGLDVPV

With `CC(NC(=O)OC(C)(C)C)C(=O)N1CCCC1C(=O)NC(Cc1ccccc1)C(N)=O` (stereo not drawn) (Boc-Ala-Pro-Phe-NH2; configuration not given here), the viability (in general, a read-out of living cells in per cent, often relative to untreated cells) in experiment [1] is 105%; in experiment [3] it was 105% (inactive); in experiment [4], 95.6% (inactive); in experiment [5] it was 101% (inactive); in experiment [6] (setting [9]), 97.1%; in experiment [6] (setting [10]) it was 101%. Also, the Her2 level in experiment [2] was 94% (inactive). Further, in experiment [6] (H69AR cells + 2 uM doxorubicin), the differential viability (reversal) is 4.26% (inactive). The inhibition (in general, the change of the read-out against control, counted positive when it falls) is -1.73% (inactive) in experiment [7] and 4.68% (inactive) in experiment [8].

As for `COc1ccccc1C(=O)n1nc(-c2ccc(Cl)cc2)nc1N`, the viability in experiment [1] is 90%; in experiment [3], 90% (inactive); in experiment [4], 78.7% (inactive); in experiment [5] it was 71.2% (inactive); in experiment [6] (setting [9]), 84.9%; in experiment [6] (setting [10]) it was 71.2%. Moreover, the Her2 level in experiment [2] was 74.5% (inactive). Further, the differential viability (reversal) in experiment [6] (H69AR cells + 2 uM doxorubicin) was -13.7% (inactive). Further, the inhibition was -5.06% (inactive) in experiment [7] and -8.5% (inactive) in experiment [8].

For the compound `CCOC(=O)c1ccccc1NC(=O)N1CCn2c(C)ccc2C1CC` (stereo not given), the viability was 107% in experiment [1]; 107% (inactive) in experiment [3]; 103% (inactive) in experiment [4]; 84.8% (inactive) in experiment [5]; 83.2% in experiment [6] (setting [9]); 84.8% in experiment [6] (setting [10]). Also, the Her2 level in experiment [2] was 88% (inactive). Also, in experiment [6] (H69AR cells + 2 uM doxorubicin), the differential viability (reversal) was 1.62% (inactive). Also, the inhibition was -4.46% (inactive) in experiment [7] and -4.92% (inactive) in experiment [8].

On to `c1ccc(CC2CCN(c3nc4ccccc4n4nnnc34)CC2)cc1`, for which the viability in experiment [1] was 84%; in experiment [3], 84% (inactive); in experiment [4] it was 88.6% (inactive); in experiment [5], 81.5% (inactive); in experiment [6] (setting [9]) it was 73.2%; in experiment [6] (setting [10]), 81.5%. The Her2 level in experiment [2] was 86% (inactive). Moreover, in experiment [6] (H69AR cells + 2 uM doxorubicin), the differential viability (reversal) is 8.36% (inactive). The inhibition in experiment [7] was 0% (inactive); in experiment [8], 1.5% (inactive).

On to `COc1ccc(OCc2nc(N)nc(Nc3cccc(C)c3C)n2)cc1`, for which the viability was 98.5% in experiment [1]; 98.5% (inactive) in experiment [3]; 111% (inactive) in experiment [4]; 103% (inactive) in experiment [5]; 96% in experiment [6] (setting [9]); 103% in experiment [6] (setting [10]). Further, the Her2 level in experiment [2] was 120% (inactive). The differential viability (reversal) in experiment [6] (H69AR cells + 2 uM doxorubicin) was 7.49% (inactive). Further, the results for the inhibition in experiment [7] and in experiment [8] were -4.55% (inactive) and -6% (inactive), respectively.

Consider `O=C(Nc1nc2c(s1)CCc1ccccc1-2)c1cccs1`, for which the viability in experiment [1] was 102%; in experiment [3], 102% (inactive); in experiment [4], 72.2% (inactive); in experiment [5], 82.9% (inactive); in experiment [6] (setting [9]) it was 87.9%; in experiment [6] (setting [10]) it was 82.9%. The Her2 level in experiment [2] is 74% (inactive). For the same compound, the differential viability (reversal) in experiment [6] (H69AR cells + 2 uM doxorubicin) was -4.96% (inactive). Moreover, the values for the inhibition in experiment [7] and in experiment [8] were -3.33% (inactive) and 8.41% (inactive), respectively.

As for `O=C(CSc1nnc(-c2c[nH]c3ccccc23)o1)N(Cc1ccccc1)c1ccc(F)cc1`, the viability in experiment [1] is 100%; in experiment [3], 100% (inactive); in experiment [4], 65.9% (inactive); in experiment [5], 82.4% (inactive); in experiment [6] (setting [9]) it was 96.6%; in experiment [6] (setting [10]), 82.4%. Besides, the Her2 level in experiment [2] is 102% (inactive). In addition, the differential viability (reversal) in experiment [6] (H69AR cells + 2 uM doxorubicin) was -14.3% (inactive). For the same compound, the inhibition in experiment [7] is 2.53% (inactive); in experiment [8] it was 7.7% (inactive).

Take `CCN1CCN(C(=O)c2ccc3c(=O)n(C4CCCC4)c(=S)[nH]c3c2)CC1`: the viability was 85.5% in experiment [1]; 85.5% (inactive) in experiment [3]; 82.9% (inactive) in experiment [4]; 84.7% (inactive) in experiment [5]; 74.8% in experiment [6] (setting [9]); 84.7% in experiment [6] (setting [10]). The Her2 level in experiment [2] is 108% (inactive). The differential viability (reversal) in experiment [6] (H69AR cells + 2 uM doxorubicin) is 9.82% (inactive). Besides, the inhibition in experiment [7] was 7.37% (inactive); in experiment [8] it was 19.5% (inactive).

For `CC(C)NC(=O)CSc1nnc(-c2ccc(C(C)(C)C)cc2)n1C`, the viability in experiment [1] was 95%; in experiment [3] it was 95% (inactive); in experiment [4] it was 71.5% (inactive); in experiment [5] it was 103% (inactive); in experiment [6] (setting [9]), 91.4%; in experiment [6] (setting [10]) it was 103%. In experiment [2], the Her2 level was 82% (inactive). For the same compound, the differential viability (reversal) in experiment [6] (H69AR cells + 2 uM doxorubicin) was 11.6% (inactive). The figures for the inhibition in experiment [7] and in experiment [8] were -2.24% (inactive) and -3.65% (inactive), respectively.

In the case of `NC(=O)COC(=O)CNC(=O)c1ccc(Cl)cc1`, the viability in experiment [1] was 125%; in experiment [3], 125% (inactive); in experiment [4], 86.1% (inactive); in experiment [5] it was 101% (inactive); in experiment [6] (setting [9]), 84.7%; in experiment [6] (setting [10]) it was 101%. Further, the Her2 level in experiment [2] is 98% (inactive). The differential viability (reversal) in experiment [6] (H69AR cells + 2 uM doxorubicin) was 16.1% (inactive). Further, the inhibition in experiment [7] is -2.4% (inactive); in experiment [8], -0.81% (inactive).

Turning to `O=C1CCC(=O)N1OCCCCOc1ccccc1`, the viability in experiment [1] was 123%; in experiment [3], 123% (inactive); in experiment [4], 107% (inactive); in experiment [5] it was 96.2% (inactive); in experiment [6] (setting [9]), 91%; in experiment [6] (setting [10]), 96.2%. Further, the Her2 level in experiment [2] is 93% (inactive). The differential viability (reversal) in experiment [6] (H69AR cells + 2 uM doxorubicin) is 5.21% (inactive). The inhibition is -3.55% (inactive) in experiment [7] and 0.48% (inactive) in experiment [8].

On to `CCCC(c1nnnn1Cc1ccc(OC)cc1)N1CCN(c2ccccc2OC)CC1` (stereo not given), for which the viability in experiment [1] is 103%; in experiment [3] it was 103% (inactive); in experiment [4], 92.4% (inactive); in experiment [5] it was 90% (inactive); in experiment [6] (setting [9]), 95.7%; in experiment [6] (setting [10]), 90%. Further, in experiment [2], the Her2 level is 112% (inactive). In experiment [6] (H69AR cells + 2 uM doxorubicin), the differential viability (reversal) is -5.73% (inactive). For the same compound, the inhibition was -2.47% (inactive) in experiment [7] and -2.3% (inactive) in experiment [8].

Turning to `CCOC(=O)N1CCN(C(=O)CSc2nnc(Cc3ccccc3)o2)CC1`, the viability in experiment [1] was 92.5%; in experiment [3] it was 92.5% (inactive); in experiment [4] it was 76% (inactive); in experiment [5], 103% (inactive); in experiment [6] (setting [9]), 77.2%; in experiment [6] (setting [10]), 103%. In addition, the Her2 level in experiment [2] was 102% (inactive). In addition, in experiment [6] (H69AR cells + 2 uM doxorubicin), the differential viability (reversal) is 25.7% (inactive). Also, the results for the inhibition in experiment [7] and in experiment [8] were 0.27% (inactive) and 1.97% (inactive), respectively.

In the case of `COc1ccc(C)cc1NC(=O)c1nnn(Cc2cccc(F)c2)c1N`, the viability is 85.5% in experiment [1]; 85.5% (inactive) in experiment [3]; 64.9% (inactive) in experiment [4]; 82.7% (inactive) in experiment [5]; 73% in experiment [6] (setting [9]); 82.7% in experiment [6] (setting [10]). Besides, the Her2 level in experiment [2] is 102% (inactive). The differential viability (reversal) in experiment [6] (H69AR cells + 2 uM doxorubicin) is 9.66% (inactive). Moreover, the inhibition in experiment [7] was -3.47% (inactive); in experiment [8], -5.9% (inactive).

For `COc1ccccc1C(=O)N1CCN(C(=O)c2ccncc2)CC1`, the viability in experiment [1] is 122%; in experiment [3] it was 122% (inactive); in experiment [4] it was 88.6% (inactive); in experiment [5], 103% (inactive); in experiment [6] (setting [9]) it was 89.2%; in experiment [6] (setting [10]), 103%. Besides, the Her2 level in experiment [2] is 106% (inactive). In addition, in experiment [6] (H69AR cells + 2 uM doxorubicin), the differential viability (reversal) was 13.7% (inactive). Further, the inhibition in experiment [7] is -3.73% (inactive); in experiment [8] it was 4.35% (inactive).

In the case of `COc1ccc(C(N)=O)cc1N`, the viability is 77.5% in experiment [1]; 77.5% (inactive) in experiment [3]; 105% (inactive) in experiment [4]; 94.6% (inactive) in experiment [5]; 96.3% in experiment [6] (setting [9]); 94.6% in experiment [6] (setting [10]). In addition, in experiment [2], the Her2 level was 116% (inactive). Moreover, in experiment [6] (H69AR cells + 2 uM doxorubicin), the differential viability (reversal) is -1.72% (inactive). Also, the inhibition in experiment [7] is 4.81% (inactive); in experiment [8], 18% (inactive).
